Only some compounds are listed: those with a hit (about 1.5% of all), similar ones and a draw of the others.
Hsp70 act: transcriptional activators of Hsp70; 200,000 compounds, 0.04% hits; HeLa Hsp70 promoter luciferase reporter, luminescence; scaled: vehicle 0, proteasome-inhibitor control 100%; activation, % at 10 µM;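 active = activation above the mean across all tested compounds plus 3 SD, cutoff set per campaign, cut at about 5.5% in these data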;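 also: 100% = MG132 at 30 µM as the positive control and 0% = DMSO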
MDM2 E3 inh: inhibitors of human Mdm2 E3 ubiquitin ligase | 210,000 compounds, 0.11% hits | signal enhancement, % at 5 µM | cell-based MDM2 ubiquitination luciferase reporter, 2 h; 0 = plate control, 100 = twice control, blank-subtracted | AID 1230;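 active = signal enhancement of 30% or more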;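 also: luminescence tracks abundance of the self-degrading MDM2-luciferase fusion protein; higher signal means inhibition of MDM2 E3 ligase activity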
Target sequence (Q00987 whole entry, looked up, the tested form may be a part): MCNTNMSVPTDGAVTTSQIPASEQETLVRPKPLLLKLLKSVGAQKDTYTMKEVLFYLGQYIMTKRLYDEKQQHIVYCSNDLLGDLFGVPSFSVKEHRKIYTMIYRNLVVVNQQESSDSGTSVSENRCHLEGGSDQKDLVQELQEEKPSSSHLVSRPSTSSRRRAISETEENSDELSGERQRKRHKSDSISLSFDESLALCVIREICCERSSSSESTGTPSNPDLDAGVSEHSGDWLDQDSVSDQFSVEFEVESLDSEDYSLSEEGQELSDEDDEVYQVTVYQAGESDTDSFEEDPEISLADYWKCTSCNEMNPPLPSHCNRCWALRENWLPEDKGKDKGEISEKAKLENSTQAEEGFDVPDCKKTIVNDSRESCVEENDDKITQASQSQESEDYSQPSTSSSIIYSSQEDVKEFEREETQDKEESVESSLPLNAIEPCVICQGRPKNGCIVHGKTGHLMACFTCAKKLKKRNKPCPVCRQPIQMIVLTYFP
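system = mammalian cells stably expressing self-ubiquitinating, self-degrading MDM2 E3–luciferase fusion | quantity = 2000 cells per well seeded | incubation = 4 h cell settling then 2 h compound exposure, 37 °C | signal = SteadyLite luminescence, 15 min reagent step | benchmarks = plate control and blank wells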
m-calpain inh: calpain II (pig) inhibition; purified calpain II, fluorogenic peptide substrate, 30 min; inhibition, % at 16 µM; 220,000 compounds, 0.37% hits; AID 1236;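 active = inhibition above about 50%, limit read from the data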
Pf gametocyte: kills late stage P. falciparum gametocytes | AID 743093 | 150,000 compounds, 0.065% hits | inhibition, % at 10.9 µM | P. falciparum stage V gametocytes, ATP luminescence, 24 h;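 active = inhibition above the mean plus 3 SD of compounds within the control limits, set per campaign, cut at about 38% in these data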;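 also: 0% = DMSO wells and 100% = medium only without gametocytes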
Wee1 stabilizer: inhibitors of human Wee1 degradation; P30291; HeLa Luc-Wee1K328M stability, luciferase luminescence; 100% = proteasome inhibitor MG132 effect; reporter increase, % at 5 µM; 220,000 compounds, 1.2% hits;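 active = activation above the mean of all tested compounds plus 3 SD, set per screening run, cut at about 8.8% in these data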;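 also: cells exposed to compound for 20 h before luminescence read; 0% = DMSO alone and 100% = MG132 at 30 µM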
Wee1 degr conf: confirmation of human Wee1 degradation inhibitors; shares compounds with Wee1 stabilizer; activation, % at 5 µM; 1,100 compounds, 4% hits; HeLa Luc-Wee1K328M degradation, luminescence; vehicle 0%, proteasome-blocked wells 100%; AID 1410; in the data active = activation above about 8.9%
Starred values were filed as active, the others as inactive; i = inactive; · = no result shown.

SMILES | Hsp70 act | MDM2 E3 inh | m-calpain inh | Pf gametocyte | Wee1 stabilizer | Wee1 degr conf
CNC(=O)Nc1ccc(C2SCCS2)cc1 | · | -11 | -5 | 0 | -1 | ·
O=C(C[n+]1ccn(-c2ccccc2)c1)c1ccc([N+](=O)[O-])cc1 | · | · | · | -7 | · | ·
CCNC(=S)N1CCN(CC(=O)Nc2ccc(OC)cc2)CC1 | 0 | -6 | -27 | -19 | 12* | -1
CCCCOC(=O)CCc1c(C)n[nH]c1C | · | -12 | -4 | 3 | 12* | 2
CCN(CC)c1ccc(/C=N/NC(=S)NC)c(O)c1 | 0 | · | -46 | -21 | 14* | 3
O=C(NCc1ccc2c(c1)OCO2)c1ccc2c(c1)OCO2 | · | · | 36 | -23 | 16* | -4
O=C(CN1C(=O)COc2ccc(S(=O)(=O)N3CCOCC3)cc21)NCc1ccco1 | · | -4 | -22 | -17 | -2 | ·
CCCCOc1ccc(-c2ncc([N+](=O)[O-])cn2)cc1 | · | -22 | -12 | 13 | 2 | ·
CCN(CC)CCN(C(=O)c1ccc(CN2CCCCC2)o1)C(C(=O)NC1CCCCC1)c1ccc(F)cc1 (stereo not given) | 0 | -2 | -11 | 4 | 11* | -2
Cc1ccc(S(=O)(=O)NC2CC(C)(C)NC(C)(C)C2)c(C)c1C | · | · | · | 2 | · | ·
N#Cc1ncc(Cc2ccccc2)nc1C#N | · | · | · | 6 | · | ·
CCc1ccc(Nc2n[n+](-c3ccccc3)c(-c3cccc(C)c3)s2)cc1 | · | · | · | -17 | · | ·
O=C(CSC1=NCCN1)C1COc2ccccc2O1 (stereo not given) | 0 | -15 | -3 | 13 | 12* | 1
COC(C[C@@H]1O[C@@H]1[C@H](O)[C@@H](C)OCc1ccccc1)OC | · | · | · | -12 | · | ·
Fc1ccccc1COc1ccc2ccccc2c1CNc1nn[nH]n1 | 0 | -6 | -17 | -7 | -3 | ·
Cn1cc(Cl)c(C(=O)NC(=S)Nc2sc3c(c2C#N)CCCCC3)n1 | 0 | -10 | -25 | -2 | 4 | ·
O=C(NC1CCCCCC1)C1Cc2ccccc2CN1C(=O)c1ccco1 (stereo not given) | 1 | -6 | -26 | -9 | 21* | 3
C(=N\Nc1nccc(-c2cccnc2)n1)/c1ccccc1 | · | -15 | -4 | -31 | 0 | ·
COC(=O)C(NC(=O)c1ccccc1C(=O)O)c1ccc2ccccc2c1 (stereo not given) | · | · | · | 6 | · | ·
CCC(C)Sc1ccc([C@H]2N[C@@](Cc3ccccc3)(C(=O)OC)[C@H]3C(=O)N(CC)C(=O)[C@@H]23)cc1 (stereo not given in full) | · | · | · | -60 | · | ·
COc1ccc(C(C)=O)cc1CSCCC#N | 0 | -10 | -23 | -14 | 14* | 0
O=C(OCC(=O)N1CCc2ccccc2C1)c1cc(=O)[nH]c2ccccc12 | · | · | -42 | 14 | 16* | -1
O=C1c2ccccc2NC(c2ccccc2)N1Cc1ccco1 (stereo not given) | 0 | -11 | i | · | 15* | 0
CCN1C[C@@H]2[C@@H]3C(=O)N(Cc4ccccc4)C(=O)[C@@H]3[C@](C)(C1=O)N2C(=O)c1ccc(Br)cc1 | · | · | · | -10 | · | ·
Cc1ccc(-n2ncc(C#N)c2N)cc1 | · | -1 | -12 | 16 | 11* | 0
CCN(CC)S(=O)(=O)c1cc(NC(=O)CSc2nnc(-c3cccs3)o2)ccc1C | 0 | -3 | -9 | · | -1 | ·
S=C(NCc1ccc2c(c1)OCO2)NCc1ccc2c(c1)OCO2 | 0 | 1 | 6 | -6 | 12* | 0
C=C(Br)CN1[C@@H](Cc2ccccc2)[C@H](O)[C@@]23C=C[C@@H](C[C@@H]2S1(=O)=O)O3 | · | · | · | 13 | · | ·
O=C(/C=C/c1ccc(Cl)cc1)Nc1nccs1 | 0 | -35 | -47 | · | 13* | 0
CC(C)N1CCC(N2CCN(Cc3ccc(Oc4ncccn4)cc3)CC2CCO)CC1 (stereo not given) | · | -3 | 2 | -1 | 13* | 0
